Tests used:
MRC5 = experiment: Cytotoxicity against human MRC5 cells assessed as cell growth inhibition after 72 hrs by alamar blue assay; type: cell-based; settings: MRC5, 72 h
In short: (§1)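 Tumour lines and MRC-5 fibroblasts obtained from ATCC, cultured per ATCC guidelines and confirmed mycoplasma-free by staining. Viability read by Alamar blue after 72 h exposure. IC50 in μM with 95% confidence interval by nonlinear regression, from at least three independent experiments run in duplicate. Doxorubicin served as positive control.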

HL-60 = experiment: Cytotoxicity against human HL60 cells assessed as cell growth inhibition after 72 hrs by alamar blue assay; type: functional, cell-based; settings: HL-60, 72 h; in short: as §1
HCT-8 = experiment: Cytotoxicity against human HCT8 cells assessed as inhibition of cell viability after 69 hrs by MTT assay; type: functional, cell-based; settings: HCT-8, 69 h
MDA-MB-435 = experiment: Cytotoxicity against human MDA-MB-435 cells assessed as inhibition of cell viability after 69 hrs by MTT assay; type: functional, cell-based; settings: MDA-MB-435, 69 h
SF-295 = experiment: Cytotoxicity against human SF295 cells assessed as inhibition of cell viability after 69 hrs by MTT assay; type: functional, cell-based; settings: SF-295, 69 h
MCF7 = experiment: Cytotoxicity against human MCF7 cells assessed as cell growth inhibition after 72 hrs by alamar blue assay; type: functional, cell-based; settings: MCF7, 72 h; in short: as §1
HCT-116 = experiment: Cytotoxicity against human HCT116 cells assessed as cell growth inhibition after 72 hrs by alamar blue assay; type: functional, cell-based; settings: HCT-116, 72 h; in short: as §1
HepG2 = experiment: Cytotoxicity against human HepG2 cells assessed as cell growth inhibition after 72 hrs by alamar blue assay; type: functional, cell-based; settings: HepG2, 72 h; in short: as §1

For `COc1cc2c(cc1OC)[C@H](O)[C@@H]1c3c(cc4c(c3-2)OCO4)CCN1C`, the IC50 (MRC5) was greater than 10 µM, the IC50 (HL-60) was 4.8 µM and the IC50 (HCT-8) was 1.4 µM. The IC50 (MDA-MB-435) was 12.4 µM, the IC50 (SF-295) was 1.4 µM and the IC50 (MCF7) was greater than 10 µM. For the same compound, the IC50 (HCT-116) was greater than 10 µM and the IC50 (HepG2) was 5 µM.
Compound `COc1cc2c(cc1OC)-c1c3c(cc4c1[C@H](C2)N(C)CC4)OCO3` [DICENTRINE] has an IC50 (MRC5) greater than 10 µM, an IC50 (HL-60) of 3.7 µM and an IC50 (MCF7) greater than 10 µM. For the same compound, the IC50 (HCT-116) was 8.8 µM and the IC50 (HepG2) was greater than 10 µM.
`COc1cc2c(=O)cc3c4c(cc5c(c4c2cc1OC)OCO5)CCN3C` was tested, and the IC50 (MRC5) was greater than 10 µM, the IC50 (HL-60) was greater than 10 µM and the IC50 (MCF7) was greater than 10 µM. The IC50 (HCT-116) was greater than 10 µM and the IC50 (HepG2) was greater than 10 µM.
For `COc1cc2c(cc1OC)[C@@H](O)[C@@H]1NCCc3cc4c(c-2c31)OCO4`, the IC50 (MRC5) was greater than 10 µM, the IC50 (HL-60) was 2 µM and the IC50 (MCF7) was 10 µM. It also gave an IC50 (HCT-116) of 4 µM and an IC50 (HepG2) of 9.1 µM.
`COc1cc2c(cc1OC)[C@H](O)[C@@H]1c3c(cc4c(c3-2)OCO4)CC[N+]1(C)[O-]` (stereo not given in full) showed an IC50 (MRC5) greater than 10 µM, an IC50 (HL-60) of 9.6 µM and an IC50 (HCT-8) of 1.9 µM. The IC50 (MDA-MB-435) was 7.3 µM, the IC50 (SF-295) was 1.6 µM and the IC50 (MCF7) was greater than 10 µM. It also gave an IC50 (HCT-116) of 9.2 µM and an IC50 (HepG2) greater than 10 µM.
Work on `COC1=C[C@@]23CCN(C)[C@@H](Cc4cc(O)c(OC)cc42)C3=CC1=O` yielded an IC50 (MRC5) greater than 10 µM, an IC50 (HL-60) greater than 10 µM and an IC50 (MCF7) greater than 10 µM. The IC50 (HCT-116) was greater than 10 µM and the IC50 (HepG2) was greater than 10 µM.
`COc1cc2c(cc1OC)-c1c3c(cc4ccnc(c14)C2=O)OCO3` [DICENTRINONE] showed an IC50 (MRC5) greater than 10 µM, an IC50 (HL-60) greater than 10 µM and an IC50 (MCF7) greater than 10 µM. The IC50 (HCT-116) was greater than 10 µM and the IC50 (HepG2) was greater than 10 µM.
Compound `COc1cccc2c1C(=O)c1c(O)c3c(c(O)c1C2=O)C[C@@](O)(C(=O)CO)C[C@@H]3O[C@H]1C[C@H](N)[C@H](O)[C@H](C)O1` [DOXORUBICIN] has an IC50 (MRC5) of 2.4 µM, an IC50 (HL-60) of 0.04 µM and an IC50 (HCT-116) of 0.3 µM. For the same compound, the IC50 (HepG2) was 0.04 µM.
`COc1ccc2c(c1)c(=O)cc1c3c(cc4c(c32)OCO4)CCN1C` showed an IC50 (MRC5) greater than 10 µM, an IC50 (HL-60) greater than 10 µM and an IC50 (MCF7) greater than 10 µM. The IC50 (HCT-116) was greater than 10 µM and the IC50 (HepG2) was greater than 10 µM.
`COc1ccc(OC)c(OC)c1` [1,2,4-TRIMETHOXYBENZENE] was tested, and the IC50 (MRC5) was greater than 10 µM, the IC50 (HL-60) was greater than 10 µM and the IC50 (MCF7) was greater than 10 µM. The IC50 (HCT-116) was greater than 10 µM and the IC50 (HepG2) was greater than 10 µM.

— ChEMBL document CHEMBL4334473, “Structure-Based Molecular Networking for the Target Discovery of Oxahomoaporphine and 8-Oxohomoaporphine Alkaloids from Duguetia surinamensis” (J Nat Prod, 2019)
